Data published in PubChem BioAssay AID588483 (Southern Research Specialized Biocontainment Screening …, 2011).
“And” between values parts separate entries of the source, which are not always exact repeats. Equal entries are not always repeated. The source made the active and inactive calls.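 The calls were made as follows: active = viability below 70% at any tested concentration, read as cytotoxicity; inactive = the rest.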

How the values were obtained:
[1] = test system: HEp-2 cell viability, luminescence (cytotoxicity counter-screen); test: HEp-2 cell cytotoxicity, dose response, cytotoxicity control for RSV inhibitor project, synthesized compounds, set 14 (AID 588483)
Method in brief: (§1)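 System: uninfected HEp-2 human cells, no virus added; amount: 10,595 HEp-2 cells per well; buffer or medium: DMEM/F12 medium supplemented with heat-inactivated fetal bovine serum; incubation: 6 days at 37 °C; detection: CellTiter-Glo luminescence; read-out: % viability and fitted CC50 (bounds 0 and 100); replicates: triplicate wells per compound concentration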

[2] = as above; settings: HEp-2 cell viability, luminescence (cytotoxicity counter-screen); at 150 µM (top of the series)
Method in brief: as §1

| SMILES | CC50 [1] | viability [2] |
| --- | --- | --- |
| CN(C)c1ccc(Cn2c(=O)n(Cc3ccc(C(=O)NCC4COC4)cc3)c(=O)c3ccccc32)cc1 | 29.7 µM |  |
| O=C(O)c1ccc(Cn2c(=O)n(Cc3ccc(C(=O)NCC4COC4)cc3)c(=O)c3ccccc32)cc1 |  | 119% (inactive) and 107% (inactive) |
